# Measurements as given in PMC11215724 (Journal of Medicinal Chemistry, 2024).
# Legend:
# [1] = Mouse pharmacokinetics; type: in vivo; conditions: single I.V. 3 mg/kg or P.O. 10 mg/kg
# Summary of the method: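 Single dose to mice, either intravenous at 3 mg/kg or oral at 10 mg/kg. Three animals per time point. Plasma concentration–time profiles were used for observed and calculated PK parameters. Animals were watched for treatment-related toxicological signs throughout.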
# [2] = tested on: WM3248; assay: Cell viability assay, WM3248 melanoma cell line; type: cell-based; conditions: WM3248 cells
# [3] = tested on: A375; assay: Cell viability assay, A375 melanoma cell line; type: cell-based; conditions: A375 cells
# [4] = Stability in DMSO; type: physicochemical
# [5] = Aggregation by NMR; type: physicochemical; conditions: Tris buffer
# Summary of the method: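 Compound aggregation checked by WaterLOGSY in the NMR binding-assay buffer at three theoretical concentrations, with 200 μM 4-trifluoromethyl benzoic acid as internal reference. Solubility was checked in PBS and Tris buffer by ¹H 1D spectra. Data were processed with 2 Hz exponential line broadening before Fourier transformation.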
# [6] = starting compounds; cited from earlier work
# [7] = tested on: SKM28, SKMel3, WM3248, A375, SW480; assay: Cell viability assay, all five cancer cell lines together; type: cell-based
# [8] = tested on: SKMel3; assay: Cell viability assay, SKMel3 melanoma cell line; type: cell-based; conditions: read-out: IC50 SKMel3; SKMel3 cells
compound,measurement,setting,value
"FC(F)(F)c1cc(Nc2nc(-c3ccccc3)cc(C3CCNCC3)n2)ccn1 [Compound 20, 4-Phenyl-6-(piperidin-4-yl)-N-(2-(trifluoromethyl)pyridin-4-yl)pyrimidin-2-amine]",tolerability during the PK studies,[1],well tolerated by all animals
"4-(1-Methyl-1H-imidazol-5-yl)-6-(piperidin-4-yl)-N-(3-(trifluoromethyl)phenyl)-1,3,5-triazin-2-amine [Compound 8]",decrease of activity on WM3248 compared to 1,[2],~10 fold
same,effect on A375 (in words),[3],annihilating the effect on A375
same,IC50,[3]; read-out: IC50 A375,> 100 µM
"FC(F)(F)c1cccc(Nc2nc(C3=CCNCC3)nc(-c3ccsc3)n2)c1 [Compound 11, 4-(1,2,3,6-Tetrahydropyridin-4-yl)-6-(thiophen-3-yl)-N-(3-(trifluoromethyl)phenyl)-1,3,5-triazin-2-amine]",stability in DMSO,[4],slight instability in DMSO
"Cn1ccc2ccc(Nc3cc(-c4ccccc4)nc(C4CCNCC4)n3)cc21 [Compound 25, 1-Methyl-N-(6-phenyl-2-(piperidin-4-yl)pyrimidin-4-yl)-1H-indol-6-amine]",aggregation by NMR (50 μM),[5],showed aggregation
CN(C)c1cccc(Nc2cc(-c3ccccc3)nc(C3CCNCC3)n2)c1 [ARN22089],aggregation by NMR at 100 μM,[6],showed aggregation
"4-(Piperidin-4-yl)-6-(pyrrolidin-2-yl)-N-(3-(trifluoromethyl)phenyl)-1,3,5-triazin-2-amine [Compound 10]",antiproliferative activity in the cancer cell lines (in words),[7],complete loss of activity
same,IC50,[8],> 100 µM
FC(F)(F)c1cccc(Nc2cc(-c3ccccc3)nc(C3CCNCC3)n2)c1 [ARN25062],aggregation by NMR at 100 μM,[6],showed aggregation
"COc1ccc(Nc2nc(-c3ccccc3)cc(C3CCNCC3)n2)cc1OC [Compound 15, N-(3,4-Dimethoxyphenyl)-4-phenyl-6-(piperidin-4-yl)pyrimidin-2-amine]",tolerability during the PK studies,[1],well tolerated by all animals
